Measurements published in ChEMBL document CHEMBL4017509, “A Dual Modulator of Farnesoid X Receptor and Soluble Epoxide Hydrolase To Counter Nonalcoholic Steatohepatitis” (J Med Chem, 2017).
pEC50, pIC50: −log10 of the molar value. Calls of active or inactive are those of the source. The calls are words filed in the database; no cut-off is given here.

Assays:
Bile acid receptor [1] = target: T1, Bile acid receptor (Homo sapiens, UniProt Q96RI1); test: Transactivation of FXR in human HepG2 cells assessed as CYP7A1 mRNA expression at 3 uM after 8 to 16 hrs by SYBR green based qRT-PCR analysis relative to DMSO control; assay type: ADME, cell-based
T1 sequence (Q96RI1 whole entry): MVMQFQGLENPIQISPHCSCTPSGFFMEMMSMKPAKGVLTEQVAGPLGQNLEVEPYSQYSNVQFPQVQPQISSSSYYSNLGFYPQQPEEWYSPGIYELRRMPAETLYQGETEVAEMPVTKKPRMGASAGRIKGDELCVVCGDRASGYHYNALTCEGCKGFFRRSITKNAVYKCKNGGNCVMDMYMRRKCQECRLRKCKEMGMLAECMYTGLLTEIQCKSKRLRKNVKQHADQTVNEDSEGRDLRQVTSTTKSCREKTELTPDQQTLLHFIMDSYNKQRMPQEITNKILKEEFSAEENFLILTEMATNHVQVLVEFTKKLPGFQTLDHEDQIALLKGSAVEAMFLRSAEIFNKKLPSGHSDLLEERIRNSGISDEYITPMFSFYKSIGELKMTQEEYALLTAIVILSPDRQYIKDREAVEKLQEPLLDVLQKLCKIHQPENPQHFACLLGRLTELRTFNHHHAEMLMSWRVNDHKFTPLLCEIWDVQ
Method in brief: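 HepG2 cells treated 8 or 16 h with compound or 0.1% DMSO, washed in cold PBS, RNA extracted; SYBR Green qRT-PCR in duplicate, ≥4 independent experiments (n = 3 for CD36/FAM3A). ΔΔCt method with GAPDH reference; expression as % of vehicle (100%). Pioglitazone 1 μM used as positive control for the PPARγ genes.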

[2] = target: T2, Bifunctional epoxide hydrolase 2 (Homo sapiens) (UniProt P34913); test: Inhibition of sEH in human HepG2 cells assessed as NF-kappaB mRNA expression at 10 uM after 8 to 16 hrs by SYBR green based qRT-PCR analysis relative to DMSO control; assay type: cell-based
T2 sequence (whole entry): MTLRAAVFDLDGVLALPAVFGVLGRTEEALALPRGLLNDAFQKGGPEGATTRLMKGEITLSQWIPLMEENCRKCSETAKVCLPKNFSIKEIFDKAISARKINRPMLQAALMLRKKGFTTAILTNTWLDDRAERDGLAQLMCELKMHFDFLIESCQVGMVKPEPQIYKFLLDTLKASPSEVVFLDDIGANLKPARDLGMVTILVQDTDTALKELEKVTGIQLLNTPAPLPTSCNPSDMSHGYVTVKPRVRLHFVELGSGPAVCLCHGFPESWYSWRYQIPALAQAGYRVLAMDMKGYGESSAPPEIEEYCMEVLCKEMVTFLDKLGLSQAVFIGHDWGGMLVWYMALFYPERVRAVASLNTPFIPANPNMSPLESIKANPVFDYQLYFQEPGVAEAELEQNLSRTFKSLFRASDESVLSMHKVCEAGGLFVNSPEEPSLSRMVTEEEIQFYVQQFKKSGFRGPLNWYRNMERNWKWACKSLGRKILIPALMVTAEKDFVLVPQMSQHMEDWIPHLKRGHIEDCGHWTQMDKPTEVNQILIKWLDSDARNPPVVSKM

[3] = target: T2, Bifunctional epoxide hydrolase 2 (Homo sapiens); test: Inhibition of sEH in primary human monocytes-derived macrophages assessed as reduction in LPS-stimulated IL-12p70 release at 10 uM after 16 hrs by cytometric bead array method; assay type: cell-based
Method in brief: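 Blood monocytes isolated by dextran sedimentation and Nycoprep gradient, adherence-selected 1 h, differentiated with GM-CSF 10 ng/mL for 7 days plus IFNγ 10 ng/mL for last 48 h. Stimulated with LPS 100 ng/mL plus compound for 16 h; supernatant IL-10 and IL-12p70 measured by cytometric bead array flow cytometry.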

Bile acid receptor [4] = target: T1, Bile acid receptor; test: Transactivation of human FXR expressed in human HeLa cells co-expressing BSEP after 24 hrs by dual-glo luciferase reporter gene assay; assay type: cell-based
Method in brief: (§1)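 HeLa cells in DMEM/10% FCS at 37 °C, 5% CO2; switched to 0.5% charcoal-stripped FCS before calcium phosphate co-transfection with pcDNA3-hFXR, pSG5-hRXR, BSEP promoter–firefly luciferase reporter and pRL-SV40 renilla. Compound in 0.1% DMSO, phenol red-free medium, 24 h.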

[5] = target: T3, Bile acid receptor (Homo sapiens) (UniProt Q96RI1); test: Transactivation of human FXR expressed in human HeLa cells co-expressing BSEP at 50 uM after 24 hrs by dual-glo luciferase reporter gene assay relative to GW4064; assay type: cell-based; method in brief: as §1
T3 sequence (whole entry): T1 sequence (Q96RI1 whole entry)

[6] = Aqueous solubility of compound at 5 mg after 24 hrs by HPLC analysis; assay type: physicochemical
[7] = target: T4, Bifunctional epoxide hydrolase 2 (Homo sapiens, UniProt P34913); test: Inhibition of recombinant human sEH using PHOME as substrate preincubated for 30 mins followed by substrate addition measured for 30 mins by fluorescence photometric method; details: read-out: IC50
T4 sequence (P34913 whole entry): T2 sequence (whole entry)
Method in brief: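 Recombinant human sEH in Bis-Tris buffer pH 7, 0.1 mg/mL BSA, 0.01% Triton X-100 (final), preincubated 30 min at room temperature with compound (1% DMSO final). PHOME added at 50 μM final; 6-methoxynaphthaldehyde fluorescence read each minute for 30 min.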

[8] = target: T3, Bile acid receptor (Homo sapiens); test: Transactivation of FXR in human HepG2 cells assessed as SHP mRNA expression at 1 uM after 8 to 16 hrs by SYBR green based qRT-PCR analysis relative to DMSO control; assay type: cell-based
Method in brief: (§2)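 HepG2 cells incubated with test compound (0.1 and 1 μM) or 0.1% DMSO for 8 or 16 h, washed in cold PBS, RNA extracted; target mRNA by SYBR Green qRT-PCR, duplicate samples, ≥4 independent experiments; comparative ΔΔCt with GAPDH reference, vehicle set as 100%.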

[9] = target: T3, Bile acid receptor (Homo sapiens); test: Transactivation of FXR in human HepG2 cells assessed as BSEP mRNA expression at 1 uM after 8 to 16 hrs by SYBR green based qRT-PCR analysis relative to DMSO control; assay type: cell-based; method in brief: as §2
[10] = target: T2, Bifunctional epoxide hydrolase 2 (Homo sapiens); test: Inhibition of sEH in human HepG2 cells assessed as NF-kappaB mRNA expression at 1 uM after 8 to 16 hrs by SYBR green based qRT-PCR analysis relative to DMSO control; assay type: cell-based
Method in brief: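 HepG2 cells treated with compound or 0.1% DMSO vehicle; NF-κB mRNA quantified by SYBR Green qRT-PCR, comparative ΔΔCt with GAPDH reference; expressed as % of vehicle (100%).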

[11] = target: T3, Bile acid receptor (Homo sapiens); test: Transactivation of FXR in human HepG2 cells assessed as SREBP1c mRNA expression at 1 uM after 8 to 16 hrs by SYBR green based qRT-PCR analysis relative to DMSO control; assay type: cell-based; method in brief: as §2
[12] = target: T3, Bile acid receptor (Homo sapiens); test: Transactivation of FXR in human HepG2 cells assessed as FGF19 mRNA expression at 1 uM after 8 to 16 hrs by SYBR green based qRT-PCR analysis relative to DMSO control; assay type: cell-based; method in brief: as §2
[13] = target: T2, Bifunctional epoxide hydrolase 2 (Homo sapiens); test: Inhibition of sEH in human HuT-78 cells assessed as reduction in Pam3CSK4-stimulated TNFalpha release preincubated for 24 hrs followed by Pam3CSK4 addition measured after 18 hrs by ELISA; assay type: cell-based
Method in brief: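 HuT-78 cells in RPMI 1640 with 10% heat-inactivated FCS, 2.0 × 10^6 cells/well, exposed to compound (0.1% DMSO) for 24 h; medium then replaced with fresh compound plus Pam3CSK4 20 ng/mL for 18 h; supernatant TNFα measured by ELISA (absorbance 450 nm); each concentration repeated independently at least three times.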

[14] = target: T2, Bifunctional epoxide hydrolase 2 (Homo sapiens); test: Inhibition of sEH in primary human monocytes-derived macrophages assessed as reduction in LPS-stimulated IL-12p70 release at 1 uM after 16 hrs by cytometric bead array method; assay type: cell-based
Method in brief: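 Human blood monocytes isolated by dextran sedimentation/Nycoprep and adherence, differentiated to macrophages with GM-CSF 10 ng/mL for 7 days plus IFNγ 10 ng/mL for final 48 h; stimulated with LPS 100 ng/mL together with compound for 16 h; supernatant IL-12p70 measured by cytometric bead array on flow cytometer.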

## CC(C)c1onc(-c2c(Cl)cccc2Cl)c1COc1ccc(/C=C/c2cccc(C(=O)O)c2)c(Cl)c1
Bile acid receptor [1]
  Activity: 0.03%

## O=C(Nc1ccc(I)cc1)NC1CCCCC1
[2]
  inhibition: 22.9%
[3]
  inhibition: Active

## CC(C)(C)c1ccc(C(=O)NCc2ccc(NC(=O)C(F)(F)F)cc2Cl)cc1
Bile acid receptor [4]
  pEC50: 7.85
[5]
  Emax: 21%
[6]
  solubility at 24 h: < 0.1 µg/mL
[7]
  pIC50: 8.05

## CC[C@H]1[C@@H](O)[C@@H]2[C@H](CC[C@]3(C)[C@@H]([C@H](C)CCC(=O)O)CC[C@@H]23)[C@@]2(C)CC[C@@H](O)C[C@@H]12
[8]
  Activity: 416%
[9]
  Activity: 970%
[10]
  inhibition: 29%
[11]
  Activity: 51%
[12]
  Activity: 640%
[13]
  inhibition: inactive
[14]
  inhibition: Active
